Measurements from ChEMBL document CHEMBL3596194, “Design, synthesis and biological evaluation of bivalent benzoxazolone and benzothiazolone ligands as potential anti-inflammatory/analgesic agents” (Bioorg Med Chem, 2015).
Activity calls are given as the source filed them. The rule behind the calls is not given here.

Molecular target: T1, Nitric oxide synthase, inducible (Mus musculus) (UniProt P29477)
T1 sequence (whole entry): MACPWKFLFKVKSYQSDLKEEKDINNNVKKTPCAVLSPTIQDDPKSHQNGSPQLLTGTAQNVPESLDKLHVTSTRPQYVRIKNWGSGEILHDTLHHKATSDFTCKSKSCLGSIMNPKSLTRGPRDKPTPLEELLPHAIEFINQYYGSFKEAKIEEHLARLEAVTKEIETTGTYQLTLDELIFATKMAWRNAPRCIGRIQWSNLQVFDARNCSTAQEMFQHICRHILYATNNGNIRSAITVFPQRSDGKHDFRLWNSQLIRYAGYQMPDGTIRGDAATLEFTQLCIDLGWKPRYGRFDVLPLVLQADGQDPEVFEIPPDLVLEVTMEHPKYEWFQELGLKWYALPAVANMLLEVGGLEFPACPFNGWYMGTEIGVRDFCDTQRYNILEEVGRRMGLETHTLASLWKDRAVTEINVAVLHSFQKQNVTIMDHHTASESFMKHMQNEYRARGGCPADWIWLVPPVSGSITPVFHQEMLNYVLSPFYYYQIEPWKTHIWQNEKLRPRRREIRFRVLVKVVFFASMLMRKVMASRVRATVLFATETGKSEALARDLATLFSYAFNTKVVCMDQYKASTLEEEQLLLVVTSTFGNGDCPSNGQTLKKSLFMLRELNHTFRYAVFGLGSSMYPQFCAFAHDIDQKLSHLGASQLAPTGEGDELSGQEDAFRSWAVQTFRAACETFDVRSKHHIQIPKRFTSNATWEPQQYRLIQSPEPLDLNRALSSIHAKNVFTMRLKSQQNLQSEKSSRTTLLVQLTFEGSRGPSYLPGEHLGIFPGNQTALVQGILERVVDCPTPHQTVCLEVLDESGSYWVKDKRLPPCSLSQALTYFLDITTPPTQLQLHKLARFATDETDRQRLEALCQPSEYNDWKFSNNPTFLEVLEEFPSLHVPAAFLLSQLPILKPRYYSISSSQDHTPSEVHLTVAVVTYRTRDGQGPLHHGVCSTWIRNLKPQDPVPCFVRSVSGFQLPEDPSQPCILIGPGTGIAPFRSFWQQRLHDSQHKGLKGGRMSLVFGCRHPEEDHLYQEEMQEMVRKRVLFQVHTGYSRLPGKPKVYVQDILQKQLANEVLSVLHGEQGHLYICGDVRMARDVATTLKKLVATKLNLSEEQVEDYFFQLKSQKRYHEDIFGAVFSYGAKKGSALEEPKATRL
Assay: Antiinflammatory activity in mouse RAW264.7 cells assessed as inhibition of LPS-induced iNOS activity up to 25 ug/ml incubated for 30 mins prior to LPS challenge measured after 24 hrs by Griess assay
Format: cell-based
Settings: not given
In short: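 RAW264.7 macrophages seeded at 50,000 cells/well and grown 24 h to ≥75% confluency. Compounds in serum-free medium added 30 min before LPS (5 μg/mL), then 24 h incubation. Nitrite in the supernatant measured with Griess reagent.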
For `O=c1oc2ccccc2n1CCCCN1CCN(CCCn2c(=O)oc3ccccc32)CC1`, the inhibition was “inactive”.
In the case of `O=c1oc2ccccc2n1CCCN1CCN(CCn2c(=O)oc3ccccc32)CC1`, the inhibition is reported as “inactive”.
In the case of `O=c1oc2ccccc2n1CCN1CCN(CCn2c(=O)oc3ccccc32)CC1`, the inhibition is reported as “inactive”.

Test system: not listed separately
Assay: Antiinflammatory activity in human SW1353 cells assessed as inhibition of PMA-induced NF-kappaB activity incubated for 30 mins prior to PMA challenge measured after 8 hrs by luciferase reporter gene assay
Format: cell-based
Settings: not given
In short: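 SW1353 cells in DMEM/F12 with 10% FBS, electroporated with NF-κB luciferase plasmid (160 V, one 70-ms pulse), plated at 1.25 × 10⁵ cells/well. After 24 h, graded compound concentrations added 30 min before PMA 70 ng/mL, then 8 h incubation. Luciferase read-out, % inhibition versus vehicle, IC50 from dose curves. Sp-1 reporter served as nonspecific control.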
With `O=c1sc2ccccc2n1CCCCCN1CCN(CCCn2c(=O)sc3ccccc32)CC1` the IC50 was 1.46 µM.
`O=c1sc2ccccc2n1CCCCCN1CCN(CCCCn2c(=O)sc3ccccc32)CC1` showed an IC50 of 1.18 µM.

Test system: SW1353
Assay: Antiinflammatory activity in human SW1353 cells assessed as inhibition of PMA-induced NF-kappaB activity up to 25 ug/ml incubated for 30 mins prior to PMA challenge measured after 8 hrs by luciferase reporter gene assay
Format: cell-based
Settings: not given
In short: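 SW1353 chondrosarcoma cells grown in DMEM/F12 with 10% FBS at 37 °C, 5% CO2. Cells electroporated with an NF-κB luciferase plasmid (50 μg/mL, 160 V, one 70-ms pulse) and plated at 1.25 × 10⁵ cells/well. After 24 h, compound was added 30 min before PMA (70 ng/mL), then 8 h incubation. Luciferase read-out as % inhibition vs vehicle; IC50 from dose curves. Sp-1 served as a counter-screen.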
With `O=c1oc2ccccc2n1CCCCN1CCN(CCCn2c(=O)oc3ccccc32)CC1` the inhibition was “inactive”.
With `O=c1oc2ccccc2n1CCCN1CCN(CCn2c(=O)oc3ccccc32)CC1` the inhibition was “inactive”.
In the case of `O=c1oc2ccccc2n1CCN1CCN(CCn2c(=O)oc3ccccc32)CC1`, the inhibition is reported as “inactive”.

Test system: not listed separately
Assay: Cytotoxicity against pig LLC-PK11 cells up to 25 ug/ml after 48 hrs by neutral red assay relative to control
Format: cell-based, Sus scrofa
Settings: llc-pk11, 48 h
In short: (§1)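 Cells grown in RPMI-1640 with 10% bovine calf serum and amikacin at 37 °C, 5% CO2. Seeded at 25,000 cells/well and grown 24 h, then exposed 48 h to samples diluted in serum-free medium. Viability by Neutral Red; % decrease vs vehicle; IC50 from dose curves. Triplicate runs, mean reported; doxorubicin as positive control.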
For `O=c1sc2ccccc2n1CCCCCN1CCN(CCCn2c(=O)sc3ccccc32)CC1`, the Activity was “Non-toxic”.
With `O=c1oc2ccccc2n1CCCCN1CCN(CCCn2c(=O)oc3ccccc32)CC1` the Activity was “Non-toxic”.
In the case of `O=c1sc2ccccc2n1CCCCCN1CCN(CCCCn2c(=O)sc3ccccc32)CC1`, the Activity is reported as “Non-toxic”.
In the case of `O=c1oc2ccccc2n1CCCN1CCN(CCn2c(=O)oc3ccccc32)CC1`, the Activity is reported as “Non-toxic”.
With `O=c1oc2ccccc2n1CCN1CCN(CCn2c(=O)oc3ccccc32)CC1` the Activity was “Non-toxic”.

Test system: Vero
Assay: Cytotoxicity against African green monkey Vero cells up to 25 ug/ml after 48 hrs by neutral red assay relative to control
Format: cell-based
Settings: chlorocebus sabaeus
In short: as §1
With `O=c1sc2ccccc2n1CCCCCN1CCN(CCCn2c(=O)sc3ccccc32)CC1` the Activity was “Non-toxic”.
For `O=c1oc2ccccc2n1CCCCN1CCN(CCCn2c(=O)oc3ccccc32)CC1`, the Activity was “Non-toxic”.
With `O=c1sc2ccccc2n1CCCCCN1CCN(CCCCn2c(=O)sc3ccccc32)CC1` the Activity was “Non-toxic”.
With `O=c1oc2ccccc2n1CCCN1CCN(CCn2c(=O)oc3ccccc32)CC1` the Activity was “Non-toxic”.
For `O=c1oc2ccccc2n1CCN1CCN(CCn2c(=O)oc3ccccc32)CC1`, the Activity was “Non-toxic”.

Test system: SK-OV-3
Assay: Cytotoxicity against human SKOV3 cells up to 25 ug/ml after 48 hrs by neutral red assay relative to control
Format: cell-based
Settings: sk-ov-3, 48 h
In short: as §1
For `O=c1sc2ccccc2n1CCCCCN1CCN(CCCn2c(=O)sc3ccccc32)CC1`, the Activity was “Non-toxic”.
For `O=c1oc2ccccc2n1CCCCN1CCN(CCCn2c(=O)oc3ccccc32)CC1`, the Activity was “Non-toxic”.
In the case of `O=c1sc2ccccc2n1CCCCCN1CCN(CCCCn2c(=O)sc3ccccc32)CC1`, the Activity is reported as “Non-toxic”.
For `O=c1oc2ccccc2n1CCCN1CCN(CCn2c(=O)oc3ccccc32)CC1`, the Activity was “Non-toxic”.
In the case of `O=c1oc2ccccc2n1CCN1CCN(CCn2c(=O)oc3ccccc32)CC1`, the Activity is reported as “Non-toxic”.

Test system: BT-549
Assay: Cytotoxicity against human BT549 cells after 48 hrs by neutral red assay relative to control
Format: cell-based
Settings: BT-549, 48 h
In short: (§2)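 Cells grown in RPMI-1640 with 10% bovine calf serum and amikacin at 37°C, 5% CO₂. Seeded 25,000 cells/well, grown 24 h, then exposed to compounds diluted in serum-free medium for 48 h. Viability by Neutral Red uptake, % decrease versus vehicle control. IC50 from dose curves, triplicate means. Doxorubicin positive control.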
Compound `O=c1sc2ccccc2n1CCCCCN1CCN(CCCn2c(=O)sc3ccccc32)CC1` has an IC50 of 14 µM.
With `O=c1sc2ccccc2n1CCCCCN1CCN(CCCCn2c(=O)sc3ccccc32)CC1` the IC50 was 22.1 µM.

Test system: BT-549
Assay: Cytotoxicity against human BT549 cells up to 25 ug/ml after 48 hrs by neutral red assay relative to control
Format: cell-based
Settings: bt-549, 48 h
In short: as §1
In the case of `O=c1oc2ccccc2n1CCCCN1CCN(CCCn2c(=O)oc3ccccc32)CC1`, the Activity is reported as “Non-toxic”.
For `O=c1oc2ccccc2n1CCCN1CCN(CCn2c(=O)oc3ccccc32)CC1`, the Activity was “Non-toxic”.
In the case of `O=c1oc2ccccc2n1CCN1CCN(CCn2c(=O)oc3ccccc32)CC1`, the Activity is reported as “Non-toxic”.

Test system: KB
Assay: Cytotoxicity against human KB cells up to 25 ug/ml after 48 hrs by neutral red assay relative to control
Format: cell-based
Settings: not given
In short: as §1
With `O=c1sc2ccccc2n1CCCCCN1CCN(CCCn2c(=O)sc3ccccc32)CC1` the Activity was “Non-toxic”.
In the case of `O=c1oc2ccccc2n1CCCCN1CCN(CCCn2c(=O)oc3ccccc32)CC1`, the Activity is reported as “Non-toxic”.
For `O=c1sc2ccccc2n1CCCCCN1CCN(CCCCn2c(=O)sc3ccccc32)CC1`, the Activity was “Non-toxic”.
For `O=c1oc2ccccc2n1CCCN1CCN(CCn2c(=O)oc3ccccc32)CC1`, the Activity was “Non-toxic”.
For `O=c1oc2ccccc2n1CCN1CCN(CCn2c(=O)oc3ccccc32)CC1`, the Activity was “Non-toxic”.

Test system: SK-MEL
Assay: Cytotoxicity against human SK-MEL cells after 48 hrs by neutral red assay relative to control
Format: cell-based
Settings: not given
In short: as §2
In the case of `O=c1sc2ccccc2n1CCCCCN1CCN(CCCn2c(=O)sc3ccccc32)CC1`, the IC50 is reported as 16.8 µM.
`O=c1sc2ccccc2n1CCCCCN1CCN(CCCCn2c(=O)sc3ccccc32)CC1` gave an IC50 of 17.5 µM.

Test system: SK-MEL
Assay: Cytotoxicity against human SK-MEL cells up to 25 ug/ml after 48 hrs by neutral red assay relative to control
Format: cell-based
Settings: not given
In short: as §1
In the case of `O=c1oc2ccccc2n1CCCCN1CCN(CCCn2c(=O)oc3ccccc32)CC1`, the Activity is reported as “Non-toxic”.
With `O=c1oc2ccccc2n1CCCN1CCN(CCn2c(=O)oc3ccccc32)CC1` the Activity was “Non-toxic”.
For `O=c1oc2ccccc2n1CCN1CCN(CCn2c(=O)oc3ccccc32)CC1`, the Activity was “Non-toxic”.
